The values below come from ChEMBL document CHEMBL1145785, “Design, synthesis, and structure-activity relationships of alkylcarbamic acid aryl esters, a new class of fatty acid amide hydrolase inhibitors” (J Med Chem, 2003).

SMILES strings stand for the structures.

Assay [1] deals with T1, Fatty-acid amide hydrolase 1 (Rattus norvegicus, UniProt P97612).
T1 sequence (P97612 whole entry): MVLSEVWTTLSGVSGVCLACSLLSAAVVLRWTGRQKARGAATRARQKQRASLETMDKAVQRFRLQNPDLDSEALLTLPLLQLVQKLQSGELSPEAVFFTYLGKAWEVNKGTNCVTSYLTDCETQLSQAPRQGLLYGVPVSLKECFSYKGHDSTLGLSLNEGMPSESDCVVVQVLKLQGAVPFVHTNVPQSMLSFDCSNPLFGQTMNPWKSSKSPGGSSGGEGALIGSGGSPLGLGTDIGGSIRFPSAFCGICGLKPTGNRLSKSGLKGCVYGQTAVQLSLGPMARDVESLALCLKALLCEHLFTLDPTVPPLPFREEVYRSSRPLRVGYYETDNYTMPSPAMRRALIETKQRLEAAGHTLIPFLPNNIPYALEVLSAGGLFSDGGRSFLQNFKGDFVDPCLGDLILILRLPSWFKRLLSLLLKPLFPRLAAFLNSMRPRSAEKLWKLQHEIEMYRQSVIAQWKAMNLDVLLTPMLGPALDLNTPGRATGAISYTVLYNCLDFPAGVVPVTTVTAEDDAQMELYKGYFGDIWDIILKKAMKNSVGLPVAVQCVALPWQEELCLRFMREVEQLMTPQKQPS
Description: Inhibition of [3H]anandamide binding to fatty acid amide hydrolase of rat brain membrane. The essentials:
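Membrane fractions prepared from rat brain homogenates; FAAH activity measured as hydrolysis of anandamide[ethanolamine-3H] (60 Ci/mmol) as substrate. Value reported as half-maximal inhibitory concentration (IC50) of FAAH activity.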

The target of assay [2] is T1, Fatty-acid amide hydrolase 1. Description: Fatty acid amide hydrolase inhibitory activity in rat brain membrane using [3H]anandamide as a substrate. Type of assay: cell membranes. The essentials: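 Membrane fractions prepared from rat brain homogenates. FAAH activity measured as hydrolysis of [3H]anandamide, radiolabelled on the ethanolamine (60 Ci/mmol), used as substrate. IC50 taken as the half-maximal concentration for inhibition of hydrolysis.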

Consider `O=C(NC1CCCCC1)Oc1ccc(/C=C\c2ccccc2)cc1`, for which the IC50 in assay [1] is 0.263 µM; in assay [2], 0.266 µM.

`CCCCNC(=O)Oc1ccc2cc(Br)ccc2c1` gave an IC50 in assay [1] of 0.759 µM.

Consider `O=C(NC1CCCCC1)Oc1ccc2cccc(Br)c2c1`, for which the IC50 in assay [1] and in assay [2] was 0.174 µM throughout.

Take `CCNC(=O)Oc1ccc(C)cc1`: in assay [2], the concentration for half-maximal inhibition (IC50) was more than 30 µM.

Regarding `CCCCNC(=O)Oc1ccc(F)cc1`, the IC50 in assay [1] and in assay [2] was 11.5 µM each time.

In assay [1], `Cc1ccc(OC(=O)NC2CCCCC2)cc1` gave an IC50 of 5.37 µM.

As for `O=C(NC1CCCCC1)Oc1cccc(-c2ccccc2)c1`, the IC50 in assay [1] is 0.0631 µM.

`S=C(NC1CCCCC1)Oc1ccc2ccccc2c1` displayed an IC50 in assay [2] of more than 30 µM.

With `S=C(NC1CCCCC1)Sc1ccc2ccccc2c1`, in assay [2], the IC50 was more than 30 µM.

As for `CCCCCc1cccc(OC(=O)NC2CCCCC2)c1`, the IC50 in assay [1] was 0.186 µM; in assay [2], 0.188 µM.

For `CCCCNC(=O)Oc1ccc(OCc2ccccc2)cc1`, the IC50 in assay [1] is 0.389 µM; in assay [2], 0.39 µM.

With `O=C(NC1CCCCC1)Oc1ccc(-c2ccccc2)cc1`, the half-inhibitory concentration (IC50) in assay [1] was 2.29 µM.

Molecule `O=C(Cc1ccc2ccccc2c1)NC1CCCCC1` yielded a half-inhibitory concentration (IC50) in assay [2] of more than 30 µM.

In turn, `CCCCCCOC(=O)NC1CCCCC1` gave an IC50 in assay [2] of 3.76 µM.

Turning to `O=C(NC1CCCCC1)Oc1ccc(/C=C/c2ccccc2)cc1`, in assay [1], the 50% inhibitory concentration (IC50) was 3.31 µM.

In turn, `O=C(NC1CCCCC1)Oc1ccc2ccccc2c1` showed an IC50 in assay [1] of 0.324 µM.

On to `Cc1cccc(OC(=O)NC2CCCCC2)c1`, for which the concentration for half-maximal inhibition (IC50) in assay [1] is 0.813 µM; in assay [2], 0.808 µM.

Turning to `O=C(NC1CCCCC1)Oc1ccccc1`, the half-inhibitory concentration (IC50) was 3.8 µM in assay [1] and 3.78 µM in assay [2].

On to `O=C(Nc1cccc(-c2ccccc2)c1)OC1CCCCC1`, for which the IC50 in assay [2] was more than 30 µM.

The molecule `O=C(NC1CCCCC1)OCCCCCc1ccccc1` yielded an IC50 in assay [2] of more than 30 µM.

Turning to `CNC(=O)Oc1ccc2ccccc2c1`, the IC50 in assay [2] came to 18.3 µM.

As for `O=C(Nc1ccc2ccccc2c1)NC1CCCCC1`, in assay [2], the IC50 was more than 30 µM.

For the molecule `O=C(NC1CCCCC1)Sc1ccc2ccccc2c1`, the IC50 in assay [2] came to 15.6 µM.

As for `CCc1ccc2cc(OC(=O)NC3CCCCC3)ccc2c1`, the IC50 in assay [1] was 3.55 µM; in assay [2], 3.53 µM.

With `S=C(Nc1ccc2ccccc2c1)NC1CCCCC1`, the IC50 in assay [2] is more than 30 µM.

On to `CNC(=O)Oc1cccc2ccccc12` [CARBARIL], for which the 50% inhibitory concentration (IC50) in assay [2] was more than 30 µM.
